Data from ChEMBL document CHEMBL3352671, “Inhibitory and mechanistic investigations of oxo-lipids with human lipoxygenase isozymes” (Bioorg Med Chem, 2014).
Activity calls are given as the source filed them. The rule behind the calls is not given here.

Assays:
[1] = target: T1, Polyunsaturated fatty acid 5-lipoxygenase (Homo sapiens, UniProt P09917); assay: Inhibition of human leukocyte 5-lipoxygenase by UV-visible spectrophotometry
T1 sequence (P09917 whole entry): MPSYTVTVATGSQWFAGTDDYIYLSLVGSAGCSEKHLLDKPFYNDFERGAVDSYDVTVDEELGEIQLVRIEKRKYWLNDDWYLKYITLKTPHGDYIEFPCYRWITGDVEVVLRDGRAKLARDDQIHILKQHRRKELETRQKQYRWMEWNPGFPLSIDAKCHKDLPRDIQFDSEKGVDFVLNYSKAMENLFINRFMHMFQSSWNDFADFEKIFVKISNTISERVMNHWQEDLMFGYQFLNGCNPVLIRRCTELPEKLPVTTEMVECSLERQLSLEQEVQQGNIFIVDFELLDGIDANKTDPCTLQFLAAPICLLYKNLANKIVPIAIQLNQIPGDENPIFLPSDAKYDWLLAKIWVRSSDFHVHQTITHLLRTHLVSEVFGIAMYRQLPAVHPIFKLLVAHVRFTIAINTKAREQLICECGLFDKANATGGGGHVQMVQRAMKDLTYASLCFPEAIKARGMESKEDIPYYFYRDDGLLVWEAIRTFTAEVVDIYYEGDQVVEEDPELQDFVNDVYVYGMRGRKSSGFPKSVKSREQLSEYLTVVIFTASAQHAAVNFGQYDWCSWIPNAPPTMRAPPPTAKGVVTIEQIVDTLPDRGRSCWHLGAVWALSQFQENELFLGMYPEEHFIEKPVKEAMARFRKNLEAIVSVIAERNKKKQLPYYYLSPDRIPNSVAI

[2] = target: T2, Polyunsaturated fatty acid lipoxygenase ALOX12 (Homo sapiens, UniProt P18054); assay: Inhibition of human platelet 12-lipoxygenase by UV-visible spectrophotometry
T2 sequence (P18054 whole entry): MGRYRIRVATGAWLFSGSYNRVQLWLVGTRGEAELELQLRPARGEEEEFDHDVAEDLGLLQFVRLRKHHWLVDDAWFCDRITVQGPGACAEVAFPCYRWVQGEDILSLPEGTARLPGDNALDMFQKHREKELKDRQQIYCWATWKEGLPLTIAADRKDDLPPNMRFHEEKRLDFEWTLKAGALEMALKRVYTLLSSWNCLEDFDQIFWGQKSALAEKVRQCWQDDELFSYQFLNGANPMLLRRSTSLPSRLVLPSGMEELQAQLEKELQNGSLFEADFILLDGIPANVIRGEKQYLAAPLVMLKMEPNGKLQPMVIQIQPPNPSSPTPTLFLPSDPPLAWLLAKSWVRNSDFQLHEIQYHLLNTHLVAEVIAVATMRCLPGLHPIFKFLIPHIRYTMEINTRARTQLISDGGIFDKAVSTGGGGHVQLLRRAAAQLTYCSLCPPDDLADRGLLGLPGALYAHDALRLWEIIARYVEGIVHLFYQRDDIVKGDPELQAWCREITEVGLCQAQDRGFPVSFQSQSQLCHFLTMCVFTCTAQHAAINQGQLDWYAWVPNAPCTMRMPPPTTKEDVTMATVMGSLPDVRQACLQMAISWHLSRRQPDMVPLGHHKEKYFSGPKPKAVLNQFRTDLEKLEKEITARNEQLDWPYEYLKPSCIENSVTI
Summary of the method: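 h12-LOX (~100 nM total protein) in 25 mM HEPES pH 8.0, 0.01% Triton X-100, 10 μM AA, run as stirred 2 mL reactions at 23°C. Diene formation was read at 234 nm.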

[3] = target: T3, Polyunsaturated fatty acid lipoxygenase ALOX15 (Homo sapiens, UniProt P16050); assay: Inhibition of human reticulocyte 15-lipoxygenase-1 by UV-visible spectrophotometry
T3 sequence (P16050 whole entry): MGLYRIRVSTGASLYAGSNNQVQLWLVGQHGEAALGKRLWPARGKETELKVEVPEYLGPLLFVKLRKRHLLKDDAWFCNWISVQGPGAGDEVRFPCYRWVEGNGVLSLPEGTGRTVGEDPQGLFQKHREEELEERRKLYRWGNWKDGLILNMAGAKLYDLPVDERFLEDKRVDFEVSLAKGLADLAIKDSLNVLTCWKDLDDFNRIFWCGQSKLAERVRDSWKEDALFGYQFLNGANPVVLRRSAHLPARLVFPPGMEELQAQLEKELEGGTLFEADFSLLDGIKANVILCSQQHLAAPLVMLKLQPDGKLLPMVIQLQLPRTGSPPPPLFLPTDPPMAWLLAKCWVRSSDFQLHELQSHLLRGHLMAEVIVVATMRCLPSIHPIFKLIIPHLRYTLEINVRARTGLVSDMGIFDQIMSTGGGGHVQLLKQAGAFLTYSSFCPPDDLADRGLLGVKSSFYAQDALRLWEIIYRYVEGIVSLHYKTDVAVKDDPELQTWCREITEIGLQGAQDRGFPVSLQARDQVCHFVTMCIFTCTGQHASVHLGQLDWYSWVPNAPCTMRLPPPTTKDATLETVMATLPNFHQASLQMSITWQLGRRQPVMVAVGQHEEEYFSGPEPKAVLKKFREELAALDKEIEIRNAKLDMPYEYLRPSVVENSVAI
Summary of the method: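 Purified h15-LOX-1 (~60 nM total protein) in stirred 2 mL reactions at 23°C, 25 mM HEPES pH 7.5, 0.01% Triton X-100, 10 μM AA. Rate followed as conjugated diene formation at 234 nm. IC50 from at least five inhibitor concentrations by hyperbolic saturation fit, triplicate. Weak inhibitors approximated from one-point screen at 25 μM (triplicate).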

[4] = target: T4, Polyunsaturated fatty acid lipoxygenase ALOX15B (Homo sapiens, UniProt O15296); assay: Inhibition of human reticulocyte 15-lipoxygenase-2 by UV-visible spectrophotometry; conditions: in the assay text read “epithelial” for “reticulocyte”
T4 sequence (O15296 whole entry): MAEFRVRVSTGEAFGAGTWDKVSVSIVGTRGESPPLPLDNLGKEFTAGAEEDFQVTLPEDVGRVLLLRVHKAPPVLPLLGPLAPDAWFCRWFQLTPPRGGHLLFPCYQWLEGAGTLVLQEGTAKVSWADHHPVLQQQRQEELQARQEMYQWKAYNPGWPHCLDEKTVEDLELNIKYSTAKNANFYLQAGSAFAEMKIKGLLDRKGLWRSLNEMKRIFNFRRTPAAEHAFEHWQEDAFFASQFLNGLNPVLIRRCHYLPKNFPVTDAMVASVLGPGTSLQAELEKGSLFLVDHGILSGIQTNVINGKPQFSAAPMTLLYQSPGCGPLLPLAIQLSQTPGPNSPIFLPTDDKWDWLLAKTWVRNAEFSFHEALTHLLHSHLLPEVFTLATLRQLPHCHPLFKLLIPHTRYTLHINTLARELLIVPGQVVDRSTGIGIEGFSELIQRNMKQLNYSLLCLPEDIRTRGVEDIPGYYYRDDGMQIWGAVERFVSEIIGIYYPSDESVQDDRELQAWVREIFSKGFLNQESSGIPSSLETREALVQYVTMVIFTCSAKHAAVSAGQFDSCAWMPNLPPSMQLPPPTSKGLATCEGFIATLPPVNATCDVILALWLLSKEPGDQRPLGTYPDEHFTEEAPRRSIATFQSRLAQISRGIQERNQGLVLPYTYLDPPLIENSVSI
Summary of the method: (§1)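 Enzyme was h15-LOX-2 (~200 nM) or rabbit 15-LOX (~50 nM), in 25 mM HEPES pH 7.5, 0.01% Triton X-100, 10 μM AA, stirred 2 mL at 23°C. Product was monitored at 234 nm.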

[5] = target: T5, Polyunsaturated fatty acid lipoxygenase ALOX15 (Oryctolagus cuniculus, UniProt P12530); assay: Inhibition of rabbit reticulocyte 15-LOX by UV-visible spectrophotometry; summary of the method: as §1
T5 sequence (P12530 whole entry): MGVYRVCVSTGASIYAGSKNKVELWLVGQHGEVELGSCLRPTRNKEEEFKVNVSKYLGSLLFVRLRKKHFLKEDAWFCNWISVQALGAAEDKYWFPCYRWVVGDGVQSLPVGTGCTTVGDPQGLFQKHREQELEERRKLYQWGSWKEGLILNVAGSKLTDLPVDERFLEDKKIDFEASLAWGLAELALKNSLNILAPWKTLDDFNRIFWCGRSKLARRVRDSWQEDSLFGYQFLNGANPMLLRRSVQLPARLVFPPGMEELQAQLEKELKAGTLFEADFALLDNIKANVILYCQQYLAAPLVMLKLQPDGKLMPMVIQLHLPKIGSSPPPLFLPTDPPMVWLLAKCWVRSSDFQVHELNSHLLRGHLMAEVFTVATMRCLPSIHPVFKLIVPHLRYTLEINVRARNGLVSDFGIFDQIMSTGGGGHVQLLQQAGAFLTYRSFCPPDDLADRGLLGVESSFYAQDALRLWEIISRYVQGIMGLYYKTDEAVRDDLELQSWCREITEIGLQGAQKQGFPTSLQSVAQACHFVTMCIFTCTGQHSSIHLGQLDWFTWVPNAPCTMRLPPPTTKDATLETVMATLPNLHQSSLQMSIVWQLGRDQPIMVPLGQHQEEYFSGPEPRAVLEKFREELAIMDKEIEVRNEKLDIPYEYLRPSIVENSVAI

[6] = Inhibition of soybean 15-lipoxygenase-1 by UV-visible spectrophotometry; set-up: species or system Glycine max
Summary of the method: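 Soybean 15-LOX-1 (~2 nM) was assayed in 100 mM borate pH 9.2, 0.01% Triton X-100, 10 μM AA, stirred 2 mL at 23°C. Conjugated diene was read at 234 nm.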

[7] = target: T6, Polyunsaturated fatty acid lipoxygenase ALOX12 (Homo sapiens) (UniProt P18054)
T6 sequence (whole entry): T2 sequence (P18054 whole entry)

[8] = target: T6, Polyunsaturated fatty acid lipoxygenase ALOX12 (Homo sapiens); remark: listed apart in the source
[9] = target: T3, Polyunsaturated fatty acid lipoxygenase ALOX15; assay: Irreversible inhibition of human reticulocyte 15-lipoxygenase-1 by assessed as equilibrium inhibitor constant
Summary of the method: (§2)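 Time-dependent inactivation: h15-LOX-1 or s15-LOX-1 was incubated on ice with neat oxo-lipid oil (no solvent) at ≥5 concentrations for varied times. Residual activity was then measured under the UV 234 nm assay conditions for each enzyme and compared with an enzyme-only control. ka was taken as the slope of ln(% activity) versus time, and Ki and k2 from a replot of ka versus [I].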

[10] = test system: Glycine max; assay: Irreversible inhibition of soybean 15-lipoxygenase-1; summary of the method: as §2

| Compound | IC50 ([1]; read-out: IC50) [µM] | IC50 [2] [µM] | IC50 [3] [µM] | IC50 [4] [µM] | IC50 [5] [µM] | IC50 [6] [µM] | Kic [7] [µM] | Kiuc [8] [µM] | Ki [9] [µM] | IC50 [1] | inhibition [10] |
| --- | --- | --- | --- | --- | --- | --- | --- | --- | --- | --- | --- |
| CCCCCC(=O)/C=C/C=C\C/C=C\C/C=C\CCCC(=O)O | > 100 | 1 | > 25 | > 100 | > 50 | > 100 | 0.087 | 2.1 |  |  |  |
| CCCCC/C=C\CC(=O)/C=C/C=C\C/C=C\CCCC(=O)O | > 50 | 8 | 3 | > 100 | > 50 | > 100 |  |  | 36.8 |  |  |
| CCCCC/C=C\C/C=C\C/C=C\C=C\C(=O)CCCC(=O)O [5-OXO-ETE] |  | 15 | > 25 | > 100 | > 25 | > 100 |  |  |  | Not Active |  |
| CCCCCC(=O)/C=C/C=C\CCCCCCCC(=O)O | > 100 | > 100 | > 100 | > 100 | > 100 | > 100 |  |  |  |  | inactive |
